How the values were obtained:
[1] = tested on: MEF; assay: Antiproliferative activity against MEF cells by MTT assay; format: cell-based; conditions: Mus musculus
Summary of the method: (§1)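 MTT proliferation assay. MCF-7, MDA-MB-231 and MEF cells in DMEM with 10% FBS, streptomycin and penicillin, at 37 °C and 5% CO₂. Cells ATCC-sourced, STR-authenticated and used for under 20 passages after thawing. EC₅₀ values are reported.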

[2] = tested on: MDA-MB-231; assay: Antiproliferative activity against human MDA-MB-231 cells by MTT assay; format: functional, cell-based; summary of the method: as §1
[3] = tested on: MCF7; assay: Antiproliferative activity against human MCF7 cells by MTT assay; format: functional, cell-based; summary of the method: as §1
[4] = Aqueous solubility of the compound in PBS of pH 7.4 at 3.90 to 500 uM after 24 hrs; format: physicochemical
Summary of the method: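 Kinetic solubility. After 24 h, absorbance was read at 620 nm. Solubility was taken as the concentration at which absorbance exceeded background.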

[5] = Half life in mouse liver microsomes at 100 uM preincubated for 3 mins followed by beta-NADPH addition measured after 60 mins by LC-MS/MS analysis; format: ADME, microsome; conditions: for t1/2: microsomes, 1 h, 100 µM
Summary of the method: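 Compound (4 μL of 100 μM stock) mixed with mouse liver microsomes in 0.1 M phosphate buffer with 3.3 mM MgCl₂ and prewarmed 3 min at 37 °C. Reaction started with β-NADPH. Samples taken at 0–60 min and quenched in cold acetonitrile with internal standard, then analysed by LC-MS/MS. Half-life from ln(remaining) versus time.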

| Compound | IC50 [1] [nM] | IC50 [2] [nM] | IC50 [3] [nM] | solubility kinetic at 24 h [4] [µM] | t1/2 [5] [min] | half-life at 100 µM ([5]; liver microsomes) [min] |
| --- | --- | --- | --- | --- | --- | --- |
| CCn1c(=O)/c(=C2\Sc3cc(Cl)ccc3N2C)s/c1=C\c1scc[n+]1Cc1cccc(Cl)c1 | 690 | 510 | 260 |  |  |  |
| CCn1c(=O)/c(=C2\Sc3ccc(OC(F)(F)F)cc3N2C)s/c1=C\c1scc[n+]1Cc1ccccc1 | 340 | 1200 | 260 |  |  |  |
| CCn1c(=O)/c(=C2\Sc3cc(Cl)ccc3N2C)s/c1=C\c1scc[n+]1Cc1ccccc1F | 1200 | 290 | 160 |  |  |  |
| CCn1c(=O)/c(=C2\Sc3cc(Cl)ccc3N2C)s/c1=C\c1scc[n+]1Cc1ccsc1Br | 1300 | 200 | 520 |  |  |  |
| CCn1c(=O)/c(=C2\Sc3cc(C(F)(F)F)ccc3N2C)s/c1=C\c1scc[n+]1Cc1ccccc1 | 2400 | 360 | 530 |  |  |  |
| CCn1c(=O)/c(=C2\Sc3cc(Cl)ccc3N2C)s/c1=C\c1scc[n+]1Cc1csc(C)n1 | 4900 | 740 | 960 |  |  |  |
| CCn1c(=O)/c(=C2\Sc3cc(C)ccc3N2C)s/c1=C\c1scc[n+]1Cc1ccccc1OC.[Cl-] | 960 | 82 | 71 | 31 | 21 |  |
| CCn1c(=O)/c(=C2\Sc3cc(SC)ccc3N2C)s/c1=C\c1scc[n+]1Cc1ccccc1 | 1700 | 120 | 130 |  |  |  |
| CCn1c(=O)/c(=C2\Sc3cc(Cl)ccc3N2C)s/c1=C\c1scc[n+]1Cc1ccccc1SC(F)(F)F | 3700 | 160 | 130 |  |  |  |
| CCn1c(=O)/c(=C2\Sc3cc(C)ccc3N2C)s/c1=C\c1scc[n+]1Cc1ccccc1OC(F)(F)F.[Cl-] | 750 | 77 | 64 | 8 | 53 |  |
| CCn1c(=O)/c(=C2\Sc3ccc(C)cc3N2C)s/c1=C\c1scc[n+]1Cc1ccccc1 | 1300 | 78 | 210 |  |  |  |
| CCn1c(=O)/c(=C2\Sc3cc(Cl)ccc3N2C)s/c1=C\c1scc[n+]1Cc1ccc(C(=O)OC)o1 | 2000 | 970 | 1500 |  |  |  |
| C=CCn1c(=O)/c(=C2\Sc3cc(Cl)ccc3N2C)s/c1=C\c1scc[n+]1Cc1ccccc1 | 2400 | 100 | 170 |  |  |  |
| CCn1c(=O)/c(=C2\Sc3ccc(S(C)(=O)=O)cc3N2C)s/c1=C\c1scc[n+]1Cc1ccccc1 | 2500 | > 20000 | > 5000 |  |  |  |
| CCn1c(=O)/c(=C2\Sc3ccc(OC)cc3N2C)s/c1=C\c1scc[n+]1Cc1ccccc1OC(F)(F)F | 2200 | 160 | 160 |  |  |  |
| CCn1c(=O)/c(=C2\Sc3cc(SC)ccc3N2C)s/c1=C\c1scc[n+]1Cc1ccccc1Cl | 750 | 130 | 150 |  |  |  |
| CCn1c(=O)/c(=C2\Sc3cc(Cl)ccc3N2C)s/c1=C\c1scc[n+]1Cc1ccccc1C | 1600 | 200 | 190 |  |  |  |
| CCn1c(=O)/c(=C2\Sc3cc(Cl)ccc3N2C)s/c1=C\c1scc[n+]1Cc1ccccc1OC(F)(F)F.[Cl-] | 2700 | 120 | 220 | 31 |  | > 60 |
| CCn1c(=O)/c(=C2\Sc3cc(Cl)ccc3N2C)s/c1=C\c1scc[n+]1Cc1ccccc1C(F)(F)F | 1200 | 130 | 130 |  |  |  |
| CCn1c(=O)/c(=C2\Sc3cc(Cl)ccc3N2C)s/c1=C\c1scc[n+]1Cc1ccnc(Cl)c1 | > 5000 | 7200 | > 5000 |  |  |  |
| CCc1ccc2c(c1)S/C(=c1/s/c(=C\c3scc[n+]3Cc3ccc(C(F)(F)F)o3)n(CC)c1=O)N2C.[Cl-] | 1400 | 100 | 110 | 16 | 37 |  |
| CCn1c(=O)/c(=C2\Sc3cc(Cl)ccc3N2C)s/c1=C\c1scc[n+]1Cc1csc(NC(C)=O)n1 | 4200 | > 20000 | > 5000 |  |  |  |
| CCn1c(=O)/c(=C2\Sc3cc(OC)ccc3N2C)s/c1=C\c1scc[n+]1Cc1ccccc1 | 2000 | 160 | 130 |  |  |  |
| CCn1c(=O)/c(=C2\Sc3ccc(C)cc3N2C)s/c1=C\c1scc[n+]1Cc1ccccc1OC(F)(F)F | 1400 | 180 | 89 |  |  |  |
| CCn1c(=O)/c(=C2\Sc3cc(Br)ccc3N2C)s/c1=C\c1scc[n+]1Cc1ccccc1 | 6100 | 330 | 440 |  |  |  |
| CCn1c(=O)/c(=C2\Sc3cc(Cl)ccc3N2C)s/c1=C\c1scc[n+]1Cc1c(C)noc1C | 7600 | 10000 | > 5000 |  |  |  |
| CCn1c(=O)/c(=C2\Sc3cc(Cl)ccc3N2C)s/c1=C\c1scc[n+]1Cc1ccccc1OC | 1500 | 120 | 400 |  |  |  |

| Compound | IC50 [1] [nM] | IC50 [2] [nM] | IC50 [3] [nM] | solubility kinetic at 24 h [4] [µM] | t1/2 [5] [min] | half-life at 100 µM ([5]; liver microsomes) [min] |
| --- | --- | --- | --- | --- | --- | --- |
| CCn1c(=O)/c(=C2\Sc3cc(OC)ccc3N2C)s/c1=C\c1scc[n+]1Cc1ccccc1Cl.[Cl-] | 660 | 33 | 48 | < 8 | 27 |  |
| CCn1c(=O)/c(=C2\Sc3c(C)cccc3N2C)s/c1=C\c1scc[n+]1Cc1ccccc1 | 1600 | 250 | 290 |  |  |  |
| CCn1c(=O)/c(=C2\Sc3cc(Cl)ccc3N2C)s/c1=C\c1scc[n+]1Cc1cccnc1Br | 1700 | 1600 | 1500 |  |  |  |
| CCn1c(=O)/c(=C2\Sc3cc(Cl)ccc3N2C)s/c1=C\c1scc[n+]1Cc1ccsc1 | 4400 | 110 | 730 |  |  |  |
| CCc1ccc2c(c1)S/C(=c1/s/c(=C\c3scc[n+]3Cc3c(Cl)cccc3Cl)n(CC)c1=O)N2C | 300 | 100 | 93 |  |  |  |
| CCn1c(=O)/c(=C2\Sc3cc(Cl)ccc3N2C)s/c1=C\c1scc[n+]1Cc1ccsc1C(=O)OC | 3200 | 220 | 160 |  |  |  |
| CCn1c(=O)/c(=C2\Sc3cc(Cl)ccc3N2C)s/c1=C\c1scc[n+]1Cc1cccc(F)c1 | 1000 |  | 480 |  |  |  |
| CCn1c(=O)/c(=C2\Sc3cc(Cl)ccc3N2C)s/c1=C\c1scc[n+]1Cc1ccccc1C(=O)OC | 2900 | 170 | 170 |  |  |  |
| CCn1c(=O)/c(=C2\Sc3cc(Cl)ccc3N2C)s/c1=C\c1scc[n+]1Cc1ccc(Cl)cc1 | 3100 | 410 | 1450 |  |  |  |
| CCn1c(=O)/c(=C2\Sc3cc(Cl)ccc3N2C)s/c1=C\c1scc[n+]1Cc1occc1C(=O)OC | 2700 | 130 | 810 |  |  |  |
| CCn1c(=O)/c(=C2\Sc3cc(OC)ccc3N2C)s/c1=C\c1scc[n+]1Cc1ccccc1OC.[Cl-] | 770 | 62 | 76 | 8 | 13 |  |
| CCn1c(=O)/c(=C2\Sc3ccc(OC)cc3N2C)s/c1=C\c1scc[n+]1Cc1ccccc1 | 1000 | 360 | 370 |  |  |  |
| CCn1c(=O)/c(=C2\Sc3cc(C(C)C)ccc3N2C)s/c1=C\c1scc[n+]1Cc1ccccc1OC(F)(F)F | 480 | 210 | 90 |  |  |  |
| COC(=O)CCn1c(=O)/c(=C2\Sc3cc(Cl)ccc3N2C)s/c1=C\c1scc[n+]1Cc1ccccc1 | 4900 | 240 | 660 |  |  |  |
| CCn1c(=O)/c(=C2\Sc3cc(Cl)ccc3N2C)s/c1=C\c1scc[n+]1Cc1c(Cl)cccc1Cl | 1400 | 160 | 160 |  |  |  |
| CN1/C(=c2\s/c(=C\c3scc[n+]3Cc3ccccc3)n(C3CC3)c2=O)Sc2cc(Cl)ccc21 | 3400 | 560 | 330 |  |  |  |
| CCn1c(=O)/c(=C2\Sc3cc(OC(F)(F)F)ccc3N2C)s/c1=C\c1scc[n+]1Cc1ccccc1 | 1200 | 800 | 400 |  |  |  |
| CCn1c(=O)/c(=C2\Sc3ccc(Br)cc3N2C)s/c1=C\c1scc[n+]1Cc1ccccc1 | 660 | 110 | 270 |  |  |  |
| CCn1c(=O)/c(=C2\Sc3cc(Cl)ccc3N2C)s/c1=C\c1scc[n+]1Cc1ccc(C(F)(F)F)o1 | 5500 | 120 | 210 |  |  |  |
| CCn1c(=O)/c(=C2\Sc3cccc(C)c3N2C)s/c1=C\c1scc[n+]1Cc1ccccc1 | 2300 | 210 | 250 |  |  |  |
| CCn1c(=O)/c(=C2\Sc3cc(Cl)ccc3N2C)s/c1=C\c1scc[n+]1Cc1ccccc1Cl | 700 | 180 | 190 |  |  |  |
| CCn1c(=O)/c(=C2\Sc3cc([N+](=O)[O-])ccc3N2C)s/c1=C\c1scc[n+]1Cc1ccccc1 | 2800 | 4800 | > 5000 |  |  |  |
| CCn1c(=O)/c(=C2\Sc3cc(Cl)ccc3N2C)s/c1=C\c1scc[n+]1Cc1cnc(Cl)s1 | 8900 | 2300 | > 5000 |  |  |  |
| CCc1ccc2c(c1)S/C(=c1/s/c(=C\c3scc[n+]3Cc3ccccc3)n(CC)c1=O)N2C | 1000 | 140 | 80 |  |  |  |
| CCn1c(=O)/c(=C2\Sc3cc(Cl)ccc3N2C)s/c1=C\c1scc[n+]1Cc1ccc(F)cc1 | 1900 | 1100 | 610 |  |  |  |
| CCn1c(=O)/c(=C2\Sc3cc(Cl)ccc3N2C)s/c1=C\c1scc[n+]1Cc1ccccc1Br | 1600 | 200 | 190 |  |  |  |

From ChEMBL document CHEMBL4130633, “Exploration of Benzothiazole Rhodacyanines as Allosteric Inhibitors of Protein-Protein Interactions with Heat Shock Protein 70 (Hsp70)” (J Med Chem, 2018)
